Test results taken from ChEMBL document CHEMBL1629686, “Substrate selectivity and a novel role in inhibitor discrimination by residue 237 in the KPC-2 beta-lactamase” (Antimicrob Agents Chemother, 2010).
Values after ≈ are worked out from the molar mass of the structure shown.

Key:
Escherichia coli [1] = test: Antimicrobial activity against Escherichia coli DH10B harboring beta-lactamase KPC-2 T237M mutant by agar dilution method; format: functional; conditions: K-12 DH10B
How it was run: (§1)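 LB agar dilution MICs followed CLSI criteria, with inocula applied by Steers replicator. […] Piperacillin-tazobactam was tested at an 8:1 ratio. Wild-type and mutant blaKPC-2 were carried on pBC SK(+), or wild type on pBR322-catI, in E. coli DH10B.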

Escherichia coli [2] = test: Antimicrobial activity against Escherichia coli DH10B harboring beta-lactamase KPC-2 T237A mutant by agar dilution method; format: functional; conditions: K-12 DH10B; how it was run: as §1
Escherichia coli [3] = test: Antimicrobial activity against Escherichia coli DH10B harboring beta-lactamase KPC-2 T237V mutant by agar dilution method; format: functional; conditions: K-12 DH10B; how it was run: as §1
Escherichia coli [4] = test: Antimicrobial activity against Escherichia coli DH10B harboring beta-lactamase KPC-2 T237Q mutant by agar dilution method; format: functional; conditions: K-12 DH10B; how it was run: as §1
Escherichia coli [5] = test: Antimicrobial activity against Escherichia coli DH10B harboring beta-lactamase KPC-2 T237C mutant by agar dilution method; format: functional; conditions: K-12 DH10B; how it was run: as §1
Escherichia coli [6] = test: Antimicrobial activity against Escherichia coli DH10B harboring plasmid pBR322-catI carrying beta-lactamase KPC-2 by agar dilution method; format: functional; conditions: K-12 DH10B; how it was run: as §1
Escherichia coli [7] = test: Antimicrobial activity against Escherichia coli DH10B harboring beta-lactamase KPC-2 T237D mutant by agar dilution method; format: functional; conditions: K-12 DH10B; how it was run: as §1
Escherichia coli [8] = test: Antimicrobial activity against Escherichia coli DH10B harboring plasmid […] by agar dilution method; format: functional; conditions: K-12 DH10B; how it was run: as §1
Escherichia coli [9] = test: Antimicrobial activity against Escherichia coli DH10B harboring beta-lactamase KPC-2 T237P mutant by agar dilution method; format: functional; conditions: K-12 DH10B; how it was run: as §1
Klebsiella pneumoniae [10] = test: Ratio of Kcat/Km for Klebsiella pneumoniae 1534 beta-lactamase KPC-2 T237S mutant by spectrophotometric analysis
How it was run: (§2)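 Purified KPC-2 variant enzymes (periplasmic lysate from E. coli, preparative isoelectric focusing). Hydrolysis followed by diode-array spectrophotometry in 10 mM PBS, pH 7.4, room temperature. Enzyme at 10 nM with substrate in molar excess for pseudo-first-order conditions. Vmax and Km came from a nonlinear least-squares Michaelis-Menten fit.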

Escherichia coli [11] = test: Antimicrobial activity against Escherichia coli DH10B harboring beta-lactamase KPC-2 T237E mutant by agar dilution method; format: functional; conditions: K-12 DH10B; how it was run: as §1
Escherichia coli [12] = test: Antimicrobial activity against Escherichia coli DH10B harboring beta-lactamase KPC-2 T237H mutant by agar dilution method; format: functional; conditions: K-12 DH10B; how it was run: as §1
Escherichia coli [13] = test: Antimicrobial activity against Escherichia coli DH10B harboring beta-lactamase KPC-2 T237W mutant by agar dilution method; format: functional; conditions: K-12 DH10B; how it was run: as §1
Klebsiella pneumoniae [14] = test: Ratio of Kcat/Km for Klebsiella pneumoniae 1534 beta-lactamase KPC-2 T237A mutant by spectrophotometric analysis; how it was run: as §2
Escherichia coli [15] = test: Antimicrobial activity against Escherichia coli DH10B harboring beta-lactamase KPC-2 T237Y mutant by agar dilution method; format: functional; conditions: K-12 DH10B; how it was run: as §1
Escherichia coli [16] = test: Antimicrobial activity against Escherichia coli DH10B harboring beta-lactamase KPC-2 T237I mutant by agar dilution method; format: functional; conditions: K-12 DH10B; how it was run: as §1
Escherichia coli [17] = test: Antimicrobial activity against Escherichia coli DH10B harboring beta-lactamase KPC-2 T237N mutant by agar dilution method; format: functional; conditions: K-12 DH10B; how it was run: as §1
Escherichia coli [18] = test: Antimicrobial activity against Escherichia coli DH10B harboring beta-lactamase KPC-2 T237S mutant by agar dilution method; format: functional; conditions: K-12 DH10B; how it was run: as §1
Escherichia coli [19] = test: Antimicrobial activity against Escherichia coli DH10B by agar dilution method; format: functional; conditions: K-12 DH10B; how it was run: as §1
Klebsiella pneumoniae [20] = test: Selectivity index, Ratio of Kcat/Km for Klebsiella pneumoniae 1534 beta-lactamase KPC-2 T237S mutant to ratio of Kcat/Km for Klebsiella pneumoniae 1534 beta-lactamase KPC-2 by spectrophotometric analysis
How it was run: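 Kinetics used purified enzymes in 10 mM PBS, pH 7.4, room temperature, with 10 nM enzyme and substrate in excess. Km and Vmax came from a Michaelis-Menten fit. kcat/Km of the variant was compared with wild type as ΔΔG = −RT ln of the kcat/Km ratio.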

Escherichia coli [21] = test: Antimicrobial activity against Escherichia coli DH10B harboring beta-lactamase KPC-2 T237L mutant by agar dilution method; format: functional; conditions: K-12 DH10B; how it was run: as §1
Klebsiella pneumoniae [22] = test: Antimicrobial activity against Klebsiella pneumoniae 1534 expressing beta-lactamase KPC-2 by agar dilution method; format: functional
How it was run: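 MICs were determined by LB agar dilution following CLSI criteria, with a Steers replicator. […] Piperacillin-tazobactam was kept at an 8:1 ratio.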

Escherichia coli [23] = test: Antimicrobial activity against Escherichia coli DH10B harboring beta-lactamase KPC-2 T237K mutant by agar dilution method; format: functional; conditions: K-12 DH10B; how it was run: as §1
Escherichia coli [24] = test: Antimicrobial activity against Escherichia coli DH10B harboring beta-lactamase KPC-2 T237G mutant by agar dilution method; format: functional; conditions: K-12 DH10B; how it was run: as §1
Escherichia coli [25] = test: Antimicrobial activity against Escherichia coli DH10B harboring beta-lactamase KPC-2 T237F mutant by agar dilution method; format: functional; conditions: K-12 DH10B; how it was run: as §1
Escherichia coli [26] = test: Antimicrobial activity against Escherichia coli DH10B harboring beta-lactamase KPC-2 T237R mutant by agar dilution method; format: functional; conditions: K-12 DH10B; how it was run: as §1
Klebsiella pneumoniae [27] = test: Activity of Klebsiella pneumoniae 1534 beta-lactamase KPC-2 T237S mutant by spectrophotometric analysis; how it was run: as §2
Klebsiella pneumoniae [28] = test: Activity of Klebsiella pneumoniae 1534 beta-lactamase KPC-2 T237A mutant by spectrophotometric analysis; how it was run: as §2
Escherichia coli [29] = test: Antimicrobial activity against Escherichia coli DH10B harboring plasmid pBC SK(+) carrying wild type beta-lactamase KPC-2 by agar dilution method; format: functional; conditions: K-12 DH10B; how it was run: as §1
[30] = Inhibition of Klebsiella pneumoniae 1534 beta-lactamase KPC-2 T237A mutant by competitive assay
How it was run: (§3)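 Direct competition assay at steady state with purified enzyme at 10 nM. Inhibitor was varied from 5 μM to 5 mM, with nitrocefin 100 μM final as reporter substrate. 1/v0 was plotted against [I], and Ki(observed) was taken as y-intercept divided by slope. This was corrected by 1 + [S]/Km(nitrocefin).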

Klebsiella pneumoniae [31] = test: Ratio of Ki for Klebsiella pneumoniae 1534 beta-lactamase KPC-2 T237A mutant to Ki for wild type Klebsiella pneumoniae beta-lactamase KPC-2 by competitive assay
Klebsiella pneumoniae [32] = test: Ratio of Ki for Klebsiella pneumoniae 1534 beta-lactamase KPC-2 T237S mutant to Ki for Klebsiella pneumoniae wild type beta-lactamase KPC-2 by competitive assay; how it was run: as §3
[33] = Inhibition of Klebsiella pneumoniae 1534 beta-lactamase KPC-2 T237S mutant by competitive assay; how it was run: as §3

SMILES	MIC (Escherichia coli [1]) [µg/mL]	MIC (Escherichia coli [2]) [µg/mL]	MIC (Escherichia coli [3]) [µg/mL]	MIC (Escherichia coli [4]) [µg/mL]	MIC (Escherichia coli [5]) [µg/mL]	MIC (Escherichia coli [6]) [µg/mL]	MIC (Escherichia coli [7]) [µg/mL]	MIC (Escherichia coli [8]) [µg/mL]	MIC (Escherichia coli [9]) [µg/mL]	MIC (Escherichia coli [11]) [µg/mL]	MIC (Escherichia coli [12]) [µg/mL]	MIC (Escherichia coli [13]) [µg/mL]	MIC (Escherichia coli [15]) [µg/mL]	MIC (Escherichia coli [16]) [µg/mL]	MIC (Escherichia coli [17]) [µg/mL]	MIC (Escherichia coli [18]) [µg/mL]	MIC (Escherichia coli [19]) [µg/mL]	MIC (Escherichia coli [21]) [µg/mL]	MIC (Klebsiella pneumoniae [22]) [µg/mL]	MIC (Escherichia coli [23]) [µg/mL]	further results
CC(=O)OCC1=C(C(=O)O)N2C(=O)[C@@H](NC(=O)Cc3cccs3)[C@H]2SC1 [CEPHALOTHIN]	16 (≈ 40.4 µM)	32 (≈ 80.7 µM)	8 (≈ 20.2 µM)	16 (≈ 40.4 µM)	4 (≈ 10.1 µM)	512 (≈ 1290 µM)	4 (≈ 10.1 µM)	4 (≈ 10.1 µM)	2 (≈ 5.04 µM)	4 (≈ 10.1 µM)	16 (≈ 40.4 µM)	32 (≈ 80.7 µM)	16 (≈ 40.4 µM)	4 (≈ 10.1 µM)	4 (≈ 10.1 µM)	256 (≈ 646 µM)	4 (≈ 10.1 µM)	8 (≈ 20.2 µM)	1020 (≈ 2580 µM)	4 (≈ 10.1 µM)	kcat/Km (Klebsiella pneumoniae [10]): 3.6 µM⁻¹ s⁻¹; kcat/Km (Klebsiella pneumoniae [14]): 0.9 µM⁻¹ s⁻¹; fold change (FC) (Klebsiella pneumoniae [20]): 2.7; MIC (Escherichia coli [24]): 4 µg/mL (≈ 10.1 µM); MIC (Escherichia coli [25]): 4 µg/mL (≈ 10.1 µM); MIC (Escherichia coli [26]): 4 µg/mL (≈ 10.1 µM); Km (Klebsiella pneumoniae [27]): 18 µM; kcat (Klebsiella pneumoniae [27]): 65 s⁻¹; Km (Klebsiella pneumoniae [28]): 30 µM; kcat (Klebsiella pneumoniae [28]): 26 s⁻¹; MIC (Escherichia coli [29]): 256 µg/mL (≈ 646 µM)
C[C@@H](O)[C@H]1C(=O)N2C(C(=O)O)=C(S[C@@H]3CN[C@H](C(=O)Nc4cccc(C(=O)O)c4)C3)[C@H](C)[C@H]12	0.06 (≈ 0.126 µM)	0.06 (≈ 0.126 µM)	0.06 (≈ 0.126 µM)	0.06 (≈ 0.126 µM)	0.06 (≈ 0.126 µM)	2 (≈ 4.21 µM)	0.06 (≈ 0.126 µM)	0.06 (≈ 0.126 µM)	0.06 (≈ 0.126 µM)	0.06 (≈ 0.126 µM)	0.06 (≈ 0.126 µM)	0.06 (≈ 0.126 µM)	0.06 (≈ 0.126 µM)	0.06 (≈ 0.126 µM)	0.06 (≈ 0.126 µM)	0.5 (≈ 1.05 µM)	0.06 (≈ 0.126 µM)	0.06 (≈ 0.126 µM)	8 (≈ 16.8 µM)	0.06 (≈ 0.126 µM)	MIC (Escherichia coli [24]): 0.06 µg/mL (≈ 0.126 µM); MIC (Escherichia coli [25]): 0.06 µg/mL (≈ 0.126 µM); MIC (Escherichia coli [26]): 0.06 µg/mL (≈ 0.126 µM); MIC (Escherichia coli [29]): 0.25 µg/mL (≈ 0.526 µM)
C[C@@H](O)[C@H]1C(=O)N2C(C(=O)O)=C(S[C@@H]3CN[C@H](C(=O)N(C)C)C3)[C@H](C)[C@H]12 [MEROPENEM]	0.06 (≈ 0.156 µM)	0.06 (≈ 0.156 µM)	0.06 (≈ 0.156 µM)	0.06 (≈ 0.156 µM)	0.06 (≈ 0.156 µM)	2 (≈ 5.22 µM)	0.06 (≈ 0.156 µM)	0.06 (≈ 0.156 µM)	0.06 (≈ 0.156 µM)	0.06 (≈ 0.156 µM)	0.06 (≈ 0.156 µM)	0.06 (≈ 0.156 µM)	0.06 (≈ 0.156 µM)	0.06 (≈ 0.156 µM)	0.06 (≈ 0.156 µM)	0.5 (≈ 1.3 µM)	0.06 (≈ 0.156 µM)	0.06 (≈ 0.156 µM)	4 (≈ 10.4 µM)	0.06 (≈ 0.156 µM)	MIC (Escherichia coli [24]): 0.06 µg/mL (≈ 0.156 µM); MIC (Escherichia coli [25]): 0.06 µg/mL (≈ 0.156 µM); MIC (Escherichia coli [26]): 0.06 µg/mL (≈ 0.156 µM); MIC (Escherichia coli [29]): 0.25 µg/mL (≈ 0.652 µM)
CC1(C)[C@H](C(=O)O)N2C(=O)C[C@H]2S1(=O)=O [SULBACTAM]																					Ki [30]: 703 µM; fold change (FC) (Klebsiella pneumoniae [31]): 4.2; fold change (FC) (Klebsiella pneumoniae [32]): 1.7; Ki [33]: 97 µM
